Experimental data published in paper PMC4387373 (Infectious Disease Reports, 2015).
Read-outs that look alike come from different tables or passages of the source. One block for each molecule: values may come before it.

Columns and labels:
[1] = Plasma concentrations of protease inhibitors; type: in vivo, human; conditions: for concentration at 2 h / concentration at 4 h / concentration at 6 h / concentration at 8 h: human, plasma, oral; for Plasma concentration, t0: t0, 8 a.m., before intake of antiretroviral dose, fosamprenavir 700 mg bid
Outline: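 Heparinized venous blood was drawn before the morning antiretroviral dose (T0) and at 2, 4, 6 and 8 h after it. Plasma was separated by centrifugation and stored at −80 °C. PI levels were measured by a validated HPLC method.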

[2] = Clinical course of the patient: hemodynamics, functional class, tolerability; type: in vivo, human
[3] = cited from earlier work
[4] = cited from earlier work; remark: listed apart in the source
[5] = type: in vivo, human; conditions: for concentration at 2 h / concentration at 4 h / concentration at 6 h / concentration at 8 h: human, plasma, oral; for Cthrough (through concentration): patient on sildenafil 40 mg tid, bosentan 125 mg bid, ritonavir-boosted PI
[6] = cited from earlier work; remark: listed apart in the source
phosphodiesterase = conditions: same phosphodiesterase specificity as sildenafil; cited from earlier work
[7] = coadministered with lopinavir/ritonavir

concentration at 2 h [1]: < 50 ng/mL
concentration at 4 h [1]: < 50 ng/mL
concentration at 6 h [1]: < 50 ng/mL
concentration at 8 h [1]: < 50 ng/mL
Plasma levels in all of the samples ([1]; ritonavir 100 mg bid, bosentan coadministered): undetectable
Plasma concentration, t0 ([1]; ritonavir 100 mg bid): <50 ng/mL
Compound: CC(C)c1nc(CN(C)C(=O)N[C@H](C(=O)N[C@@H](Cc2ccccc2)C[C@H](O)[C@H](Cc2ccccc2)NC(=O)OCc2cncs2)C(C)C)cs1 [ritonavir]

concentration at 2 h [1]: 1680 ng/mL
concentration at 4 h [1]: 3960 ng/mL
concentration at 6 h [1]: 2170 ng/mL
concentration at 8 h [1]: 1890 ng/mL
Cthrough ([1]; patient on fosamprenavir 700 mg bid, ritonavir 100 mg bid): 1495 ng/mL
Plasma levels versus therapeutic ranges ([1]; patient, therapeutic ranges from ref 16): within therapeutic ranges
Plasma concentration, t0 ([1]; ritonavir 100 mg bid): 1495 ng/mL
Compound: CC(C)CN(C[C@@H](O)[C@H](Cc1ccccc1)NC(=O)O[C@H]1CCOC1)S(=O)(=O)c1ccc(N)cc1 [amprenavir]

Plasma concentration versus the therapeutic range ([5]; coadministration of sildenafil and ritonavir-boosted PI): above the therapeutic range
concentration at 2 h [5]: 925 ng/mL
concentration at 4 h [5]: 566 ng/mL
concentration at 6 h [5]: 1730 ng/mL
concentration at 8 h [5]: 900 ng/mL
Cthrough (through concentration) [5]: 276.94 ng/mL
Compound: CCCc1nn(C)c2c(=O)[nH]c(-c3cc(S(=O)(=O)N4CCN(C)CC4)ccc3OCC)nc12 [sildenafil]
Mean PAP ([2]; May 2012, worsening exertional dyspnea on sildenafil 20 mg tid): 47 mmHg
Mean PAP ([2]; October 2012, after sildenafil increased to 40 mg tid, bosentan 125 mg bid): 40 mmHg
6-minute walking test ([2]; October 2012, sildenafil 40 mg tid, bosentan 125 mg bid): 479 m
NYHA stage change ([2]; after introduction of sildenafil 20 mg tid): from NYHA stage III to NYHA stage II
Mean PAP ([2]; after sildenafil 20 mg tid was added to bosentan, previously 63 mmHg): 43 mmHg
Eye fundus examination versus baseline ([2]; during follow-up): no significant changes
Influence on systemic blood pressure ([2]; measured regularly during the investigation): no significant influence
Adverse reactions during follow-up ([2]; patient with raised sildenafil levels, headache, flushing, dyspepsia, priapism): did not report any adverse reactions
tmax ([3]; healthy adults, 20 mg tid, oral): approximately 1 hour
Cmax ([3]; healthy adults, sildenafil 20 mg tid): about 145 ng/mL
Increase of AUC ([4]; with ritonavir 500 mg twice daily): 11 fold
Plasma concentration at which maximal reductions in PAP and PVR were obtained [6]: ~100 ng/mL

Plasma concentrations as % of the parent drug ([5]; during the study, patient on ritonavir-boosted PI): 40-50%
Plasma concentration, t2 ([5]; t2, 10 a.m., 2 hours after intake of sildenafil and bosentan): 58.33 ng/mL
Plasma concentration, t4 ([5]; t4, noon, 4 hours after intake of sildenafil and bosentan): 61.85 ng/mL
Plasma concentration, t6 ([5]; t6, 2 p.m., 6 hours after intake of sildenafil and bosentan): 140.95 ng/mL
Plasma concentration, t8 ([5]; t8, 4 p.m., 8 hours after intake of sildenafil and bosentan): 121.35 ng/mL
Compound: CCCc1nn(C)c2c(=O)[nH]c(-c3cc(S(=O)(=O)N4CCNCC4)ccc3OCC)nc12 [N-desmethylsildenafil]
Potency relative to sildenafil (phosphodiesterase): about half the potency
Plasma levels as % of the parent drug ([3]; metabolite relative to sildenafil): 40-50%

concentration at 2 h [5]: 3370 ng/mL
concentration at 4 h [5]: 1750 ng/mL
concentration at 6 h [5]: 1310 ng/mL
concentration at 8 h [5]: 1230 ng/mL
Cthrough (through concentration) [5]: 1546.53 ng/mL
Compound: COc1ccccc1Oc1c(NS(=O)(=O)c2ccc(C(C)(C)C)cc2)nc(-c2ncccn2)nc1OCCO [bosentan]
Increase of Cmax ([4]; by steady-state sildenafil, healthy volunteers): 42%
Increase in AUC at steady state [4, 7]: 422%
Increase in Cmax at steady state [4, 7]: 512%
